Compound activity (PubChem BioAssay)
C2C12 statin = suppression of simvastatin myotoxicity. C2C12 myotubes + simvastatin, ATP luminescence, 48 h; scaled: DMSO 0, geranylgeraniol control 100. 0.78% of 330,000 active. AID 602340. rescue of ATP level, % at 7.49 µM;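 active = mean ATP rescue above about 67%, or every replicate alone reaching that limit, limit read from the data, passing the limit was not always enough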;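 also: myotubes were challenged with 10 µM simvastatin during compound exposure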
S100A4 inh HTS = S100A4-myosin IIA interaction inhibition | P26447 | S100A4/TAMRA-MyoIIA peptide fluorescence polarization | inhibition, % at 10.7 µM | 0.14% of 360,000 active | AID 652163;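 active = mean inhibition of at least 70% across replicates, with every replicate also reaching that level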
Target sequence (P26447 whole entry, looked up): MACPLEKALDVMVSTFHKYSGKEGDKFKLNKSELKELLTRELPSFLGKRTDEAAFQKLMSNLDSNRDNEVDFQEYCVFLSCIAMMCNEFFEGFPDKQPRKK
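Test system: S100A4 monomer protein; Medium: HEPES pH 7.2 with CaCl2, KCl, NaCl, DTT, Triton; Probe or stimulus: TAMRA-labelled myosin IIA heavy-chain peptide probe, 5 nM; Doses: one dose per compound; Times: polarization read 5 min after assay mix addition, stable 5–60 min; Benchmarks: neutral control DMSO, positive control TFP.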
SIRT5 block = inhibitors of human sirtuin-5 desuccinylase; Q9NXA8; Purified SirT5, succinyl-peptide AMC, trypsin-coupled fluorescence; inhibition, % at 15 µM; 1.1% of 330,000 active; in the data active = inhibition above about 15%
Target sequence (Q9NXA8 whole entry, looked up): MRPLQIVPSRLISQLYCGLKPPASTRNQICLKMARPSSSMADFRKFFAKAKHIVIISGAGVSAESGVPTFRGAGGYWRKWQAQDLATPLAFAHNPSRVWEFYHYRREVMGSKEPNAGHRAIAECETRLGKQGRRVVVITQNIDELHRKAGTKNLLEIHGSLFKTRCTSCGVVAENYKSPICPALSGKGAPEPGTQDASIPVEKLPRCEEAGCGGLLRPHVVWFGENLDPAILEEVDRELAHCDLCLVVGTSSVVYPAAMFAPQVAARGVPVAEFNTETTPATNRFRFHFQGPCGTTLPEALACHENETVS
Cneo AK release = causes C. neoformans cell lysis | adenylate kinase release luminescence, 4 h; normalised: neutral wells 0, clomiphene wells 100 | lysis activity, % at 15 µM | 0.2% of 360,000 active | AID 651654;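 active = mean lysis activity across replicates of at least 80%, whatever share of replicates individually reach that level; inactive = mean lysis activity below 80%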
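Assay system: log-phase C. neoformans yeast / Quantity: yeast cell density of 5 × 10^6 cells/mL / Medium: fresh YPD growth medium / Compound: single dose / Timing: static 4 h at 37 °C with compound, 1 h detection / Measured by: adenylate kinase release luminescence / Read-out: lysis from increased AK signal / Benchmarks: Clomiphene as positive lysis control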
PGC1a acetyl inh = modulators of PGC1a acetylation. U2OS PGC1a acetylation, AlphaScreen anti-acetyl-lysine; with virally co-expressed GCN5 acetyltransferase. inhibition, % at 15.6 µM. 0.17% of 350,000 active. AID 651687;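 active = every replicate shows inhibition of at least 40%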;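 also: 0% = neutral control wells and 100% = positive control wells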
Ecoli rRNA inh = inhibitors of bacterial rRNA selective over humanized ribosomes. E. coli WT GFP vs humanized-ribosome RFP mutants, fluorescence, 24 h; hits give low values; DMSO median 0, no signal -100. GFP signal change (wild-type ribosome), % (concentration not given with the values). 1.6% of 350,000 active;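 active = significant combined selectivity score with lowered wild-type GFP, culture density cut under 30%, mutant RFP and density less affected; inactive = any of these conditions unmet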
* marks the source's active call; other numbers are inactive results; · = no result given. Most compounds without a hit are left out; they make up all but 3% or so of the library.

SMILES	C2C12 statin	S100A4 inh HTS	SIRT5 block	Cneo AK release	PGC1a acetyl inh	Ecoli rRNA inh
C[C@@H]1CN([C@H](C)CO)C(=O)c2cc(C#CC3(O)CCCC3)cnc2O[C@H]1CN(C)C(=O)C1CC1	42	·	·	·	8	3
CC1CCC2(CC1)NC(=O)N(CC(=O)Nc1ccc(N3CCOCC3)cc1)C2=O (stereo not drawn)	-6	-5	-5	-2	4	-3
COc1ccc(CNC(=O)C2CCC(CNS(=O)(=O)c3cccc4cccnc34)CC2)cc1 (stereo not drawn)	5	0	-6	0	-6	-3
O=C1CN(Cc2ccc(F)cc2)C[C@H]2[C@@H](c3ccc(-c4ccccc4F)cc3)[C@@H](CO)N12	·	29	1	·	-5	-34
Cc1cccc(NC(=O)/C(C#N)=C/c2ccccc2Cl)n1	1	-1	1	4	·	-22*
CC1=C(C(=O)N(C(C)C)C(C)C)CC(CC(=O)NC2CCCCC2)C(=O)N1CCCN1CCCC1=O (stereo not drawn)	4	-3	33*	-17	-1	3
CC(=O)c1cn(CC(=O)Nc2cccc(C)c2C)c2ccccc12	-6	-1	22*	1	0	-2
Cc1ccccc1NC(=O)C1CCN(S(=O)(=O)c2ccc3c(c2)NC(=O)C(C)S3)CC1 (stereo not drawn)	5	111*	0	0	-6	-4
CC(C)CC#Cc1ccc([C@@H]2[C@@H](CO)N3C(=O)CN(C(=O)c4ccc5c(c4)OCO5)C[C@H]23)cc1	·	·	·	·	·	2
Cc1ccc(S(=O)(=O)NC[C@H]2CC[C@H]3[C@H](CN3Cc3cc(-c4ccccc4)on3)O2)cc1	·	10	-4	·	-10	·
O=C1C(C=NCCN2CCOCC2)=C(O)c2ccccc21	8	·	·	-6	-5	·
CC(C)CC#Cc1cnc2c(c1)C(=O)N([C@@H](C)CO)C[C@H](C)[C@H](CN(C)C(=O)c1cccnc1)O2	-7	-2	-2	4	2	7
C[C@@H]1CN([C@@H](C)CO)C(=O)c2cc(NC(=O)Nc3ccc(C(F)(F)F)cc3)ccc2O[C@@H]1CN(C)Cc1ccc(C(=O)Nc2ccccc2N)cc1	72*	6	4	-2	16	-7
COCC#Cc1cnc2c(c1)C(=O)N([C@@H](C)CO)C[C@@H](C)[C@H](CN(C)C(=O)C1CC1)O2	17	2	5	18	-6	9
N=c1ccn(CC(=O)c2ccc(-c3ccccc3)cc2)cc1	·	3	-2	·	·	-41*
CC(C)C(=O)Nc1cc(S(=O)(=O)N2CCOCC2)ccc1N1CCCCC1	108*	-1	1	-1	-3	-2
Cc1noc(C)c1NC(=O)N(C)C[C@H]1Oc2c(NC(=O)NC(C)C)cccc2C(=O)N([C@@H](C)CO)C[C@@H]1C	·	-4	-1	-2	11	1
C[C@@H]1CN([C@@H](C)CO)C(=O)c2cc(NC(=O)C3CC3)ccc2O[C@@H]1CN(C)S(=O)(=O)c1cn(C)cn1	-26	-7	25*	3	16	3
O=C(Nc1ccncc1)c1cc(F)cc(F)c1	72*	·	·	0	-9	·
Cc1ccc(-c2cc(N)n(-c3ccc(F)cc3)n2)cc1	·	6	-3	·	·	4
O=C(NCC(c1ccc(F)cc1)N1CCOCC1)c1ccc([N+](=O)[O-])o1 (stereo not drawn)	3	1	·	-20	-9	-18*
C[C@H]1CN([C@@H](C)CO)C(=O)Cc2cc(NS(=O)(=O)c3ccccc3)ccc2O[C@H]1CN(C)Cc1ccc(-c2ccccc2)cc1	-16	7	9	0	4	3
CN(C(=O)c1ccc(COc2ccccc2Cl)o1)c1ccccc1	3	-11	-6	-1	-9	-56
COc1ccccc1C(=O)NC(=S)N1CCCc2ccccc21	-20	5	1	-1	0	-6
C=CCc1ccccc1OCCCCN1CCCC1	80*	·	·	2	-4	·
CSCCC(C(=O)NCc1ccccc1)n1c(-c2ccc3c(c2)CCO3)nc2ccccc21 (stereo not drawn)	·	-2	·	·	·	-17*
NC(=O)N/N=C/c1cn(-c2ccccc2)nc1-c1cccs1	·	1	2	·	8	-11
C[C@H]1CN([C@@H](C)CO)C(=O)c2cc(C#CCN(C)C)cnc2O[C@@H]1CN(C)C(=O)Nc1cccc(F)c1	-7	-7	-1	113*	0	4
C[C@@H]1CN([C@H](C)CO)C(=O)c2cc(C#Cc3cccnc3)cnc2O[C@@H]1CN(C)C(=O)CC1CC1	5	-3	5	0	-2	2
